We go through eleven molecules from ChEMBL document CHEMBL2040808, “Design, synthesis, and in vitro activity of novel 2'-O-substituted 15-membered azalides” (J Med Chem, 2012).

Values after ≈ are worked out from the molar mass of the structure shown. Bounds are passed on as bounds.

Data set [1] relates to Plasmodium falciparum. Put plainly: Antimalarial activity against chloroquine-sensitive Plasmodium falciparum 3D7A infected in type A rhesus-positive human erythrocytes assessed as [3H]hypoxanthine incorporation after 48 hrs by scintillation counting. The class given is functional, organism-based. The method in brief:
(§1)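 Modified semiautomated microdilution: compounds dissolved in DMSO, diluted in RPMI 1640 with 10% v/v human plasma, serial 1:2 dilutions in triplicate. Infected erythrocytes at 3% hematocrit, 0.25−0.55% parasitemia. [3H]hypoxanthine at 12.5−16 μCi/mL final. Incubated 48 h, 37 °C, in 5% O2/3% CO2/92% N2. Harvested on fiberglass strips, scintillation counted. IC50 by nonlinear regression of concentration−response curves.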

For data set [2], the system named is Plasmodium falciparum. Nature of the data set: Antimalarial activity against chloroquine-resistant Plasmodium falciparum W2 infected in type A rhesus-positive human erythrocytes assessed as [3H]hypoxanthine incorporation after 48 hrs by scintillation counting. The class given is functional, organism-based. In short, it runs like this:
as §1

For data set [3], the system named is Plasmodium falciparum. Put plainly: Ratio of IC50 for azithromycin to compound IC50 for chloroquine-sensitive Plasmodium falciparum 3D7A infected in type A rhesus-positive human erythrocytes assessed as [3H]hypoxanthine incorporation after 48 hrs by scintillation counting. Format: functional.
The test system of data set [4] is Plasmodium falciparum. Put plainly: Ratio of IC50 for azithromycin to compound IC50 for chloroquine-resistant Plasmodium falciparum W2 infected in type A rhesus-positive human erythrocytes assessed as [3H]hypoxanthine incorporation after 48 hrs by scintillation counting. Format: functional.
In the next data set the test system is HepG2. Nature of the data set: Cytotoxicity against human HepG2 cells after 24 hrs by MTS assay. Format: cell-based. As to conditions: HepG2, 24 h. The method in brief:
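Hep G2 cells were kept in RPMI 1640 with 10% FBS at 37 °C and 5% CO2. Wells held 50000 cells and received 1:2 serial dilutions of compound (DMSO stock diluted in medium) for 24 h. MTS reagent was then added for 2 h, absorbance was read at 490 nm, and IC50 was taken from response curves.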

Data set [5] in a line: Selectivity ratio of IC50 for human HepG2 cells to IC50 for chloroquine-sensitive Plasmodium falciparum 3D7A. As to conditions: HepG2 cells versus Plasmodium falciparum 3D7A, read-out: Ratio IC50. Format: ADME, cell-based. The method in brief: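 Selectivity is the HepG2 IC50 divided by the P. falciparum IC50. For HepG2, 50000 cells per well in RPMI 1640 with 10% FBS were exposed to 1:2 serial dilutions for 24 h at 37 °C, 5% CO2. MTS was added for 2 h and absorbance read at 490 nm. Parasite IC50 came from the 48 h [3H]hypoxanthine assay.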

The test system of another data set is Streptococcus pneumoniae. Put plainly: Antibacterial activity against Streptococcus pneumoniae isolate SP030 by broth microdilution method. The class given is functional. The method in brief:
(§2)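 Standard broth microdilution MIC against macrolide-sensitive strains. For streptococci, 5% horse serum replaced lysed horse blood in the broth, and inocula were grown on Columbia agar with 5% sheep blood. S. aureus was grown on Mueller–Hinton agar.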

In another data set the test system is Streptococcus pyogenes. Put plainly: Antibacterial activity against Streptococcus pyogenes isolate 3565 by broth microdilution method. The class given is functional. The method in brief:
as §2

A further data set relates to Staphylococcus aureus. Put plainly: Antibacterial activity against Staphylococcus aureus ATCC 13709 by broth microdilution method. Format: functional. In short, it runs like this: as §2
The nature of data set [6]: Aqueous solubility of the compound at pH 4. The class given is physicochemical.
Data set [7] in a line: Selectivity ratio of IC50 for human HepG2 cells to IC50 for chloroquine-sensitive Plasmodium falciparum 3D7A. Conditions: HepG2 cells versus Plasmodium falciparum 3D7A.

For the molecule `CC[C@H]1OC(=O)[C@H](C)[C@@H](O)[C@H](C)[C@@H](O[C@@H]2O[C@H](C)C[C@H](N(C)C)[C@H]2OCCCNC(=O)CNc2ccnc3cc(Cl)ccc23)[C@](C)(O)C[C@@H](C)CN(C)[C@H](C)[C@@H](O)[C@]1(C)O`, the IC50 in the data set with Plasmodium falciparum [1] is 138 nM; in the data set on Plasmodium falciparum [2] it was 84 nM; in the data set with HepG2, above 100000 nM. The “Ratio IC50” value in the data set on Plasmodium falciparum [3] and in the data set on Plasmodium falciparum [4] was 3 throughout. Further, the selectivity ratio in data set [5] and in data set [7] was 132 in each case. Besides, the minimum inhibitory concentration (MIC) in the data set with Streptococcus pneumoniae, against Streptococcus pyogenes and in the data set with Staphylococcus aureus was above 64 µg/mL in each case. The molecule further returned a solubility in data set [6] above 10000 µg/mL.
Consider `CC[C@H]1OC(=O)[C@H](C)[C@@H](O[C@H]2C[C@@](C)(OC)[C@@H](O)[C@H](C)O2)[C@H](C)[C@@H](O[C@@H]2O[C@H](C)C[C@H](N(C)C)[C@H]2OCCCNC(=O)CCCNc2ccnc3cc(Cl)ccc23)[C@](C)(O)C[C@@H](C)CN(C)[C@H](C)[C@@H](O)[C@]1(C)O`, for which the figures for the IC50 with Plasmodium falciparum [1], with Plasmodium falciparum [2] and with HepG2 were 29 nM, 19 nM and 50000 nM, respectively. The “Ratio IC50” value in the data set with Plasmodium falciparum [3] and in the data set on Plasmodium falciparum [4] was 3 in each case. Moreover, the selectivity ratio in [5] and in data set [7] was 132 each time. Moreover, the MIC against Streptococcus pneumoniae, in the data set on Streptococcus pyogenes and against Staphylococcus aureus was above 64 µg/mL each time. The same molecule displayed a solubility in [6] above 10000 µg/mL.
As to `CC[C@H]1OC(=O)[C@H](C)[C@@H](O[C@H]2C[C@@](C)(OC)[C@@H](O)[C@H](C)O2)[C@H](C)[C@@H](O[C@@H]2O[C@H](C)C[C@H](N(C)C)[C@H]2OCCCNC(=O)CCCNc2ccnc3ccccc23)[C@](C)(O)C[C@@H](C)CN(C)[C@H](C)[C@@H](O)[C@]1(C)O`, the IC50 with Plasmodium falciparum [1] was 220 nM; in the data set with Plasmodium falciparum [2] it was 135 nM; in the data set with HepG2, above 100000 nM. For the same molecule, the “Ratio IC50” value in the data set with Plasmodium falciparum [3] and in the data set with Plasmodium falciparum [4] was 3 each time. Also, the selectivity ratio in [5] and in data set [7] was 132 in each case. Also, the MIC against Streptococcus pneumoniae, in the data set with Streptococcus pyogenes and in the data set on Staphylococcus aureus was above 64 µg/mL throughout. In addition, the solubility in [6] is above 10000 µg/mL.
On to `CC[C@H]1OC(=O)[C@H](C)[C@@H](O)[C@H](C)[C@@H](O[C@@H]2O[C@H](C)C[C@H](N(C)C)[C@H]2OCCCNC(=O)CCCNc2ccnc3cc(Cl)ccc23)[C@](C)(O)C[C@@H](C)CN(C)[C@H](C)[C@@H](O)[C@]1(C)O`, for which the IC50 in the data set on Plasmodium falciparum [1] came to 402 nM; with Plasmodium falciparum [2], 224 nM; with HepG2, 75000 nM. The “Ratio IC50” value in the data set with Plasmodium falciparum [3] and in the data set on Plasmodium falciparum [4] was 3 each time. The selectivity ratio in [5] and in [7] was 132 throughout. In addition, the MIC against Streptococcus pneumoniae, in the data set with Streptococcus pyogenes and in the data set on Staphylococcus aureus was above 64 µg/mL in each case. Also, the solubility in data set [6] is above 10000 µg/mL.
Take `CC[C@H]1OC(=O)[C@H](C)[C@@H](O[C@H]2C[C@@](C)(OC)[C@@H](O)[C@H](C)O2)[C@H](C)[C@@H](O[C@@H]2O[C@H](C)C[C@H](N(C)C)[C@H]2OCCCNc2ccnc3cc(Cl)ccc23)[C@](C)(O)C[C@@H](C)CN(C)[C@H](C)[C@@H](O)[C@]1(C)O`: the IC50 is 21 nM in the data set with Plasmodium falciparum [1], 10 nM in the data set on Plasmodium falciparum [2] and 45000 nM in the data set on HepG2. The “Ratio IC50” value in the data set with Plasmodium falciparum [3] and with Plasmodium falciparum [4] was 3 each time. Further, the selectivity ratio in data set [5] and in data set [7] was 132 in each case. The MIC was 64 µg/mL (≈ 66.1 µM) in the data set on Streptococcus pneumoniae, 64 µg/mL (≈ 66.1 µM) in the data set on Streptococcus pyogenes and above 64 µg/mL against Staphylococcus aureus. In addition, in data set [6], the solubility was above 10000 µg/mL.
For the molecule `CC[C@H]1OC(=O)[C@H](C)[C@@H](O[C@H]2C[C@@](C)(OC)[C@@H](O)[C@H](C)O2)[C@H](C)[C@@H](O[C@@H]2O[C@H](C)C[C@H](N(C)C)[C@H]2OCCCNc2ccnc3ccccc23)[C@](C)(O)C[C@@H](C)CN(C)[C@H](C)[C@@H](O)[C@]1(C)O`, the IC50 with Plasmodium falciparum [1] was determined as 64 nM; in the data set on Plasmodium falciparum [2], 35 nM; with HepG2 it was 80000 nM. Further, the “Ratio IC50” value with Plasmodium falciparum [3] and in the data set with Plasmodium falciparum [4] was 3 in each case. Further, the selectivity ratio in data set [5] and in data set [7] was 132 each time. Also, the MIC came to 32 µg/mL (≈ 34.3 µM) with Streptococcus pneumoniae, 32 µg/mL (≈ 34.3 µM) against Streptococcus pyogenes and 16 µg/mL (≈ 17.1 µM) with Staphylococcus aureus. Further, the solubility in data set [6] was above 10000 µg/mL.
As to `CC[C@H]1OC(=O)[C@H](C)[C@@H](O)[C@H](C)[C@@H](O[C@@H]2O[C@H](C)C[C@H](N(C)C)[C@H]2OCCCNc2ccnc3cc(Cl)ccc23)[C@](C)(O)C[C@@H](C)CN(C)[C@H](C)[C@@H](O)[C@]1(C)O`, the IC50 in the data set on Plasmodium falciparum [1] turned out to be 37 nM; in the data set with Plasmodium falciparum [2], 25 nM; in the data set with HepG2 it was 83000 nM. In addition, the “Ratio IC50” value with Plasmodium falciparum [3] and in the data set on Plasmodium falciparum [4] was 3 each time. The selectivity ratio in [5] and in [7] was 132 throughout. The MIC against Streptococcus pneumoniae, in the data set with Streptococcus pyogenes and with Staphylococcus aureus was above 64 µg/mL throughout. In data set [6], this molecule came in with a solubility above 10000 µg/mL.
Turning to `CC[C@H]1OC(=O)[C@H](C)[C@@H](O[C@H]2C[C@@](C)(OC)[C@@H](O)[C@H](C)O2)[C@H](C)[C@@H](O[C@@H]2O[C@H](C)C[C@H](N(C)C)[C@H]2OCCC(=O)NCCNc2ccnc3cc(Cl)ccc23)[C@](C)(O)C[C@@H](C)CN(C)[C@H](C)[C@@H](O)[C@]1(C)O`, the IC50 in the data set on Plasmodium falciparum [1] was found to be 18 nM; in the data set with Plasmodium falciparum [2] it was 13 nM; in the data set with HepG2, 18000 nM. The “Ratio IC50” value in the data set with Plasmodium falciparum [3] and in the data set on Plasmodium falciparum [4] was 3 each time. In addition, the selectivity ratio in [5] and in data set [7] was 132 each time. For the same molecule, the MIC with Streptococcus pneumoniae, in the data set on Streptococcus pyogenes and in the data set with Staphylococcus aureus was 64 µg/mL (≈ 62.5 µM) in each case. This molecule gave a solubility in [6] above 10000 µg/mL.
Turning to `CC[C@H]1OC(=O)[C@H](C)[C@@H](O[C@H]2C[C@@](C)(OC)[C@@H](O)[C@H](C)O2)[C@H](C)[C@@H](O[C@@H]2O[C@H](C)C[C@H](N(C)C)[C@H]2OCCCNCc2ccnc3ccccc23)[C@](C)(O)C[C@@H](C)CN(C)[C@H](C)[C@@H](O)[C@]1(C)O`, the IC50 was 141 nM in the data set on Plasmodium falciparum [1], 78 nM in the data set on Plasmodium falciparum [2] and 45000 nM in the data set with HepG2. In addition, the “Ratio IC50” value with Plasmodium falciparum [3] and with Plasmodium falciparum [4] was 3 each time. Also, the selectivity ratio in data set [5] and in [7] was 132 each time. Further, the MIC in the data set on Streptococcus pneumoniae, against Streptococcus pyogenes and against Staphylococcus aureus was above 64 µg/mL each time. The molecule further showed a solubility in data set [6] above 10000 µg/mL.
`CC[C@H]1OC(=O)[C@H](C)[C@@H](O[C@H]2C[C@@](C)(OC)[C@@H](O)[C@H](C)O2)[C@H](C)[C@@H](O[C@@H]2O[C@H](C)C[C@H](N(C)C)[C@H]2OCCCNCc2cnc3ccccc3c2)[C@](C)(O)C[C@@H](C)CN(C)[C@H](C)[C@@H](O)[C@]1(C)O`: the IC50 in the data set on Plasmodium falciparum [1] turned out to be 228 nM; with Plasmodium falciparum [2], 46 nM; with HepG2, 20000 nM. Also, the “Ratio IC50” value in the data set with Plasmodium falciparum [3] and in the data set with Plasmodium falciparum [4] was 3 throughout. Further, the selectivity ratio in data set [5] and in data set [7] was 88 in each case. The MIC in the data set with Streptococcus pneumoniae, in the data set on Streptococcus pyogenes and in the data set on Staphylococcus aureus was above 64 µg/mL each time. For the same molecule, the solubility in data set [6] was above 10000 µg/mL.
For the molecule `CC[C@H]1OC(=O)[C@H](C)[C@@H](O[C@H]2C[C@@](C)(OC)[C@@H](O)[C@H](C)O2)[C@H](C)[C@@H](O[C@@H]2O[C@H](C)C[C@H](N(C)C)[C@H]2OCCCNCc2ccc3ccccc3n2)[C@](C)(O)C[C@@H](C)CN(C)[C@H](C)[C@@H](O)[C@]1(C)O`, the half-maximal inhibitory concentration (IC50) in the data set on Plasmodium falciparum [1] was 227 nM; with Plasmodium falciparum [2], 55 nM; in the data set with HepG2, 30000 nM. The “Ratio IC50” value in the data set with Plasmodium falciparum [3] and with Plasmodium falciparum [4] was 3 each time. The selectivity ratio in [5] and in data set [7] was 132 each time. Moreover, the MIC against Streptococcus pneumoniae, against Streptococcus pyogenes and against Staphylococcus aureus was above 64 µg/mL throughout. This molecule showed a solubility in data set [6] above 10000 µg/mL.
